Source: ChEMBL document CHEMBL4422663, “Suppression of Tumor Growth and Metastases by Targeted Intervention in Urokinase Activity with Cyclic Peptides” (J Med Chem, 2019)
The source made the active and inactive calls. No cut-off for these calls is given here. Positions of bridges follow the written chain, without caps; N, C: chain ends. Residues, ends and D or L forms follow the SMILES beside them.

Experiments:
[1] = target: Urokinase-type plasminogen activator (Mus musculus) (UniProt P06869); assay: Inhibition of the intrinsic peri-cellular uPA in mouse CT26 cells assessed as reduction in cell migration at 100 uM measured every hour by wound healing assay relative to control; assay type: cell-based
CT26 [2] = assay: Cytotoxicity against mouse CT26 cells at 100 uM; assay type: cell-based; conditions: ct26, 100 µM
MCF7 = assay: Anti-invasive activity in human MCF7 cells at 100 uM measured every hour by transwell assay; assay type: functional, cell-based
[3] = target: Urokinase-type plasminogen activator (Mus musculus) (UniProt P06869); assay: Inhibition of the intrinsic peri-cellular uPA in mouse CT26 cells assessed as reduction in cell invasion at 100 uM […] by transwell assay; assay type: cell-based
Summary of the method: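 CT-26 cells, 2×10^5 per Matrigel-coated Transwell top chamber in serum-free DMEM with peptide; 10% serum medium below. After 24 h, invaded underside cells stained with 0.1% crystal violet, eluted in 33% acetic acid, read at A570 and normalized to untreated (100%). Triplicates. The legend gives a 0.1–100 μM dose range, with IC50 derived from the dose-response.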

[4] = target: Vitamin K-dependent protein C (Homo sapiens, UniProt P04070); assay: Inhibition of human activated protein C preincubated for 15 mins followed by chromogenic substrate addition
Prothrombin [5] = target: Prothrombin (Homo sapiens, UniProt P00734); assay: Inhibition of human thrombin preincubated for 15 mins followed by chromogenic substrate addition
[6] = Inhibition of mouse trypsin preincubated for 15 mins followed by chromogenic substrate addition
Coagulation factor XI = Coagulation factor XI (Homo sapiens, UniProt P03951); assay: Inhibition of human factor 11a preincubated for 15 mins followed by chromogenic substrate addition
[7] = target: T1, Urokinase-type plasminogen activator (Mus musculus, UniProt P06869); assay: Inhibition of mouse uPA
[8] = target: Urokinase-type plasminogen activator (Mus musculus) (UniProt P06869); assay: Inhibition of the intrinsic peri-cellular uPA in mouse CT26 cells assessed as reduction in cell migration at 30 to 100 uM measured every hour by wound healing assay relative to control; assay type: cell-based
[9] = target: T2, Suppressor of tumorigenicity 14 protein (Homo sapiens, UniProt Q9Y5Y6); assay: Inhibition of human matriptase preincubated for 15 mins followed by chromogenic substrate addition
T2 sequence (Q9Y5Y6 whole entry): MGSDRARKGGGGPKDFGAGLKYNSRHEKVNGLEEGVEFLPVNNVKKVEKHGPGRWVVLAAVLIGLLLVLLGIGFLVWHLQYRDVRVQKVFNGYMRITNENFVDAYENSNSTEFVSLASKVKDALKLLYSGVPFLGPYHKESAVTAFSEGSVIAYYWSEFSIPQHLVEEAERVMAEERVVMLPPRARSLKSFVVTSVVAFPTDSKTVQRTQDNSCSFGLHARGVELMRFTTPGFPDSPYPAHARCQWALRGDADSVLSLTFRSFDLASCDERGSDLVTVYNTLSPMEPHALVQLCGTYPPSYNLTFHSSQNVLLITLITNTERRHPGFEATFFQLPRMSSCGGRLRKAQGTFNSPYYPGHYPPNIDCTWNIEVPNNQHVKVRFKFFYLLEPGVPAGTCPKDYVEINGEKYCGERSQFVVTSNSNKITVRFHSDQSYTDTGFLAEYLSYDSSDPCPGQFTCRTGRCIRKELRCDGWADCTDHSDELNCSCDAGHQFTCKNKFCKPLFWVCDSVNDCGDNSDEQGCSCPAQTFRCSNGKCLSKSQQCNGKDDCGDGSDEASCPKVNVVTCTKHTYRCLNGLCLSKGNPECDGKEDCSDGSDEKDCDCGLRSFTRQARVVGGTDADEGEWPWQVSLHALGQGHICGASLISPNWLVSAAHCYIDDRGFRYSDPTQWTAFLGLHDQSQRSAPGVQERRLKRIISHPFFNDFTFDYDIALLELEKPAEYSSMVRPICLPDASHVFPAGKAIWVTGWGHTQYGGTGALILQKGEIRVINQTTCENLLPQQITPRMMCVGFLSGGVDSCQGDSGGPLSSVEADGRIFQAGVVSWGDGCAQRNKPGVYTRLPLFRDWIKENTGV

[10] = target: T1, Urokinase-type plasminogen activator; assay: Binding affinity to mouse uPA by SPR assay
Prothrombin [11] = target: Prothrombin (Mus musculus, UniProt P19221); assay: Inhibition of mouse thrombin preincubated for 15 mins followed by chromogenic substrate addition
Plasminogen [12] = target: Plasminogen (Mus musculus, UniProt P20918); assay: Inhibition of mouse plasmin preincubated for 15 mins followed by chromogenic substrate addition
Plasminogen [13] = target: Plasminogen (Homo sapiens, UniProt P00747); assay: Inhibition of human plasmin preincubated for 15 mins followed by chromogenic substrate addition
Plasma kallikrein [14] = target: Plasma kallikrein (Homo sapiens, UniProt P03952); assay: Inhibition of human plasma kallikrein preincubated for 15 mins followed by chromogenic substrate addition
[15] = target: T1, Urokinase-type plasminogen activator; assay: Binding affinity to mouse uPA expressed in HEK2936E cells by ITC assay
[16] = target: Urokinase-type plasminogen activator (Mus musculus) (UniProt P06869); assay: Inhibition of the intrinsic peri-cellular uPA in mouse CT26 cells assessed as reduction in cell invasion at 33 to 100 uM by Transwell invasion assay relative to control
[17] = target: Urokinase-type plasminogen activator (Homo sapiens, UniProt P00749); assay: Inhibition of human uPA preincubated for 15 mins followed by chromogenic substrate addition
[18] = target: Urokinase-type plasminogen activator (Mus musculus) (UniProt P06869); assay: Binding affinity to mouse uPA assessed as dissociation rate constant after 600 secs by SPR assay
[19] = target: T1, Urokinase-type plasminogen activator; assay: Inhibition of mouse uPA serine protease domain preincubated for 15 mins followed by chromogenic substrate addition
[20] = target: Tissue-type plasminogen activator (Homo sapiens, UniProt P00750); assay: Inhibition of human tissue-type plasminogen activator preincubated for 15 mins followed by chromogenic substrate addition
[21] = target: Tissue-type plasminogen activator (Mus musculus, UniProt P11214); assay: Inhibition of mouse tissue-type plasminogen activator preincubated for 15 mins followed by chromogenic substrate addition
[22] = target: T1, Urokinase-type plasminogen activator; assay: Inhibition of mouse uPA preincubated for 15 mins followed by chromogenic substrate addition
Plasma kallikrein [23] = target: Plasma kallikrein (Mus musculus, UniProt P26262); assay: Inhibition of mouse plasma kallikrein preincubated for 15 mins followed by chromogenic substrate addition
CT26 [24] = assay: Anti-tumor activity against […] mouse CT26 cells allografted in Balb/c mouse assessed as tumor growth inhibition at 12.3 mg/kg, ip administered daily for 15 days and measured on day 16 by […]; assay type: functional; conditions: read-out: TGI
Summary of the method: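 CT-26 cells implanted subcutaneously in right flank of Balb/c mice; once tumors reached about 150~200 mm3, daily intraperitoneal dosing with peptide or saline for 15 days. Mice sacrificed on Day 16; tumors resected and weighed; tumor growth reduction relative to saline group.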

CT26 [25] = assay: Antimetastatic activity against GFP-fused mouse CT26 cells allografted in Balb/c mouse assessed as reduction in relative fluorescence at 12.3 mg/kg, ip administered daily for 15 days by fluorescence-based assay; assay type: functional, organism-based
Summary of the method: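 Lung metastasis model: male Balb/c mice (~20 g, 6/group) given 10^6 GFP-CT-26 cells i.v. with peptide or saline, daily i.p. dosing Day 1–15, sacrificed Day 16. Resected lungs imaged for GFP with 488 nm excitation, emission 520; signal collected over 20×20 mm2 per lung; non-implanted normal group used for background subtraction.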

CT26 [26] = assay: Antimetastatic activity against GFP-fused mouse CT26 cells allografted in Balb/c mouse assessed as reduction in tumor nodule numbers at 12.3 mg/kg, ip administered daily for 15 days by fluorescence-based assay; assay type: functional, organism-based
Summary of the method: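 Lung metastasis model: male Balb/c mice (~20 g, 6/group) given 10^6 GFP-CT-26 cells i.v. with peptide or saline, daily i.p. dosing Day 1–15, sacrificed Day 16. Surface tumor nodules on pleural surfaces counted per lung after soaking in formaldehyde.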

[27] = Toxicity in Balb/c mouse allografted with mouse CT26 cells assessed as effect on body weight at 12.3 mg/kg, ip administered daily for 15 days; assay type: organism-based; conditions: in vivo, 360 h
Summary of the method: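 CT-26 tumour-bearing Balb/c mice dosed i.p. daily with peptide or saline; body weights recorded daily over the 15 days.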

CT26 [28] = assay: Antimetastatic activity against mouse CT26 cells allografted in Balb/c mouse at 12.3 mg/kg, ip administered daily for 15 days by hematoxylin and eosin staining -based assay; assay type: functional, organism-based
Summary of the method: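 Lung metastasis model: male Balb/c mice given 10^6 GFP-CT-26 cells i.v., daily i.p. dosing Day 1–15, sacrificed Day 16. Formalin-fixed, paraffin-embedded lung sections stained with H&E for histology alongside normal lungs.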

CT26 [29] = assay: Antimetastatic activity against mouse CT26 cells allografted in Balb/c mouse assessed as reduction genomic DNA of metastatic cells at 12.3 mg/kg, ip administered daily for 15 days by qPCR analysis; assay type: functional, organism-based
Summary of the method: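 Male Balb/c mice (~20 g, 6/group) given 10^6 GFP-CT-26 cells i.v. in 200 µl mixed with peptide or saline, then daily i.p. peptide Day 1–15; sacrificed Day 16. Lung total DNA isolated after homogenization; 200 ng per SYBR Green qPCR, quantified against standard curve of CT-26 DNA spiked into normal lung DNA (0.135%-100%).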

CT26 [30] = assay: Antimetastatic activity against GFP-fused mouse CT26 cells allografted in Balb/c mouse assessed as reduction in hyperplastic weights at 12.3 mg/kg, ip administered daily for 15 days by fluorescence-based assay; assay type: functional, organism-based
Summary of the method: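 Lung metastasis model: male Balb/c mice (~20 g, 6/group) given 10^6 GFP-CT-26 cells i.v. with peptide or saline, then daily i.p. dosing Day 1–15. Lungs resected and weighed immediately at sacrifice on Day 16; hyperplastic weight = lung weight minus weight of lungs from non-implanted normal mice.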

[31] = target: Urokinase-type plasminogen activator (Mus musculus) (UniProt P06869); assay: Inhibition of the intrinsic peri-cellular uPA in mouse CT26 cells assessed as reduction in cell invasion measured every hour by transwell assay; assay type: cell-based

Chain of Urokinase-type plasminogen activator (Mus musculus) (P06869 21-178 limits assumed): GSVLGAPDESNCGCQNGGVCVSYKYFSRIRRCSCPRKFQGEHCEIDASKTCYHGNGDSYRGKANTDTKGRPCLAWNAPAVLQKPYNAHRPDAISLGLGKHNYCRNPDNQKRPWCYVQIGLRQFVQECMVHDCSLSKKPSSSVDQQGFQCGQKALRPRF
Chain of Urokinase-type plasminogen activator (Mus musculus) (P06869 180-433 limits assumed): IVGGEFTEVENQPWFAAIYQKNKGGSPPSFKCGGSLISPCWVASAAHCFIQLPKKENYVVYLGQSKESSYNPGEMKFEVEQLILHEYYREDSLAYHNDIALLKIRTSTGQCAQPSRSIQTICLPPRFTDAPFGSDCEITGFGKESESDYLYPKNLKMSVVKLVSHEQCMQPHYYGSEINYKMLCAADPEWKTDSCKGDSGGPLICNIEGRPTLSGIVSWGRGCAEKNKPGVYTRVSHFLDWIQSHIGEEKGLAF
T1 sequence (P06869 21-178 limits assumed): as the sequence (P06869 21-178 limits assumed) above
T1 sequence (P06869 180-433 limits assumed): as the sequence (P06869 180-433 limits assumed) above
Chain of Coagulation factor XI (P03951 19-387 limits assumed): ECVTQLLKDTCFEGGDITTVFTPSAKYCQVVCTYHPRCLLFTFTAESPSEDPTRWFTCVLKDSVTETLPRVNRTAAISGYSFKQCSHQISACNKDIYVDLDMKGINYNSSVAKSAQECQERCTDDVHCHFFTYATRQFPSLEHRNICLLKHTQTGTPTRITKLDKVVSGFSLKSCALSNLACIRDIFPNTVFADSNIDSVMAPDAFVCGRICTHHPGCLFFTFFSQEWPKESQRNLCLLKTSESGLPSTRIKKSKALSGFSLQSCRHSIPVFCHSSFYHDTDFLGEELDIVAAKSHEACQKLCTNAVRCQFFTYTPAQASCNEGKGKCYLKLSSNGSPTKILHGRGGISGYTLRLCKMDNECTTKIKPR
Chain of Coagulation factor XI (P03951 388-625 limits assumed): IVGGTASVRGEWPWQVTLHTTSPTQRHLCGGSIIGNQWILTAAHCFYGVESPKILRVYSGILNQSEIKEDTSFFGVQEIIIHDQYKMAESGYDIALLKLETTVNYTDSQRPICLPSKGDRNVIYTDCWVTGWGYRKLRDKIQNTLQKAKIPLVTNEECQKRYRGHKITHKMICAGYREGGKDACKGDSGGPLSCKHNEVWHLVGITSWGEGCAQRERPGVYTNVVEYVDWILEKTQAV
Chain of Plasminogen (Mus musculus, UniProt P20918) (P20918 98-581 limits assumed): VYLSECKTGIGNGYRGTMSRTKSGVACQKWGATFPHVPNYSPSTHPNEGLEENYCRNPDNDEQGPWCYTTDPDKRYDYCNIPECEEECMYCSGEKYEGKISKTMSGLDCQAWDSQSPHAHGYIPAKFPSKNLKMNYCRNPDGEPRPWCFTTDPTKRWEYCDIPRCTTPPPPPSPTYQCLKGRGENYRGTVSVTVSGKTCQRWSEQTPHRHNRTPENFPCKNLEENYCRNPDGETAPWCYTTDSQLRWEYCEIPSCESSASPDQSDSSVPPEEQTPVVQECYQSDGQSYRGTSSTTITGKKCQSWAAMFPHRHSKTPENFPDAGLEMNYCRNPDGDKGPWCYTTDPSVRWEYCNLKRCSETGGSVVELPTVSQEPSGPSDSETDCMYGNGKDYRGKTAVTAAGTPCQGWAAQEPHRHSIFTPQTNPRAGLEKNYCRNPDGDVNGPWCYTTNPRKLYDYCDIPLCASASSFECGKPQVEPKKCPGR
Chain of Plasminogen (Mus musculus, UniProt P20918) (P20918 582-812 limits assumed): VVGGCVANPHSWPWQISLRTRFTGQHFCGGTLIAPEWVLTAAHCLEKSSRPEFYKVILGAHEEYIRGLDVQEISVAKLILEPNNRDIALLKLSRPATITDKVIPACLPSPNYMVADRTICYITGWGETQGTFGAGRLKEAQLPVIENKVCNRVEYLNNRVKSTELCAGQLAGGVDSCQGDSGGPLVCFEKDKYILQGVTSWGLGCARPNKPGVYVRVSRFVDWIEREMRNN
Chain of Plasminogen (Homo sapiens, UniProt P00747) (P00747 97-580 limits assumed): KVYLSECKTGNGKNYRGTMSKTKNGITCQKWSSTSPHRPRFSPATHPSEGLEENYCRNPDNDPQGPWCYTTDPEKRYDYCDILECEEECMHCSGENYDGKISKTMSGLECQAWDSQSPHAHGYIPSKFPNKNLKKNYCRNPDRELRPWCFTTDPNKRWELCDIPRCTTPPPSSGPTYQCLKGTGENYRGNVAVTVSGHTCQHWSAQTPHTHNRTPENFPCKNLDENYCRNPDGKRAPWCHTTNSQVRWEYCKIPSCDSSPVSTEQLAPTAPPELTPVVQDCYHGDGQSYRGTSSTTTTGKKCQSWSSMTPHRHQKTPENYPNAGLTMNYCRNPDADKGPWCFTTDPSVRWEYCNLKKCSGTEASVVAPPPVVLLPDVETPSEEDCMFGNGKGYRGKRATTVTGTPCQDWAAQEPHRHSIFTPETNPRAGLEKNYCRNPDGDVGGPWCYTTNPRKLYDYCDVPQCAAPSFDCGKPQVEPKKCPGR
Chain of Plasminogen (Homo sapiens, UniProt P00747) (P00747 581-810 limits assumed): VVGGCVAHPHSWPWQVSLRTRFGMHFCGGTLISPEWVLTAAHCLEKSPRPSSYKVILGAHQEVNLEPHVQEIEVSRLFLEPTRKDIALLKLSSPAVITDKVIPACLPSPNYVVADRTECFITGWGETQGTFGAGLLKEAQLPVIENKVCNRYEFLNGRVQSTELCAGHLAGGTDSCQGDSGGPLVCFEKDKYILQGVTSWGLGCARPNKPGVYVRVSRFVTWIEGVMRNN
Chain of Plasma kallikrein (Homo sapiens, UniProt P03952) (P03952 20-390 limits assumed): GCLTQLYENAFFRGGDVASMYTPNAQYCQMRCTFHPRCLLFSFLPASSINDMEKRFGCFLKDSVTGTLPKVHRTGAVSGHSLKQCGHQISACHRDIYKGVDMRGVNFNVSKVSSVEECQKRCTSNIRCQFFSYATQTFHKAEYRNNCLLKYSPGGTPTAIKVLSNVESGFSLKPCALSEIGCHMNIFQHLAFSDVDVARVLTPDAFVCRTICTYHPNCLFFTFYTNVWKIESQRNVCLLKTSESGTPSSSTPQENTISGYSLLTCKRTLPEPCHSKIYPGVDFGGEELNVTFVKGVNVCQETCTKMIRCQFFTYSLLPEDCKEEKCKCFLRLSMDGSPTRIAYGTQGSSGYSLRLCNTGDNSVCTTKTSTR
Chain of Plasma kallikrein (Homo sapiens, UniProt P03952) (P03952 391-638 limits assumed): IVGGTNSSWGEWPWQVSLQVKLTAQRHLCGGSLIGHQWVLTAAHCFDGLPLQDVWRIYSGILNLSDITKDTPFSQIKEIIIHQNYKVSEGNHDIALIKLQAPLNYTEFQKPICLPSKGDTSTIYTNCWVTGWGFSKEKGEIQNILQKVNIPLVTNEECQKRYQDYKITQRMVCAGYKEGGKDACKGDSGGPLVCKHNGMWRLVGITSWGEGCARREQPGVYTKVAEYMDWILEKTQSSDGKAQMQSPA
Chain of Vitamin K-dependent protein C (P04070 43-197 limits assumed): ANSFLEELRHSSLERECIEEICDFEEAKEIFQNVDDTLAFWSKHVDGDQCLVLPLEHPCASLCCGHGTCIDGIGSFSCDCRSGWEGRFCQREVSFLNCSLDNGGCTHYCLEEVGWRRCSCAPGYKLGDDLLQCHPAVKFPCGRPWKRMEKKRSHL
Chain of Vitamin K-dependent protein C (P04070 212-461 limits assumed): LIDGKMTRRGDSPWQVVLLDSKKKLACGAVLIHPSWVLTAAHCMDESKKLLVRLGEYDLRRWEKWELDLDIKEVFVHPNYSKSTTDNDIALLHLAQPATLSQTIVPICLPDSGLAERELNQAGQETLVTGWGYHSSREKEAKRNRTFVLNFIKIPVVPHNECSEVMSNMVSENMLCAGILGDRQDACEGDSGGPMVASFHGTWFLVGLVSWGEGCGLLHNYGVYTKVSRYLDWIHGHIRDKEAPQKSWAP
Chain of Tissue-type plasminogen activator (Mus musculus, UniProt P11214) (P11214 whole entry): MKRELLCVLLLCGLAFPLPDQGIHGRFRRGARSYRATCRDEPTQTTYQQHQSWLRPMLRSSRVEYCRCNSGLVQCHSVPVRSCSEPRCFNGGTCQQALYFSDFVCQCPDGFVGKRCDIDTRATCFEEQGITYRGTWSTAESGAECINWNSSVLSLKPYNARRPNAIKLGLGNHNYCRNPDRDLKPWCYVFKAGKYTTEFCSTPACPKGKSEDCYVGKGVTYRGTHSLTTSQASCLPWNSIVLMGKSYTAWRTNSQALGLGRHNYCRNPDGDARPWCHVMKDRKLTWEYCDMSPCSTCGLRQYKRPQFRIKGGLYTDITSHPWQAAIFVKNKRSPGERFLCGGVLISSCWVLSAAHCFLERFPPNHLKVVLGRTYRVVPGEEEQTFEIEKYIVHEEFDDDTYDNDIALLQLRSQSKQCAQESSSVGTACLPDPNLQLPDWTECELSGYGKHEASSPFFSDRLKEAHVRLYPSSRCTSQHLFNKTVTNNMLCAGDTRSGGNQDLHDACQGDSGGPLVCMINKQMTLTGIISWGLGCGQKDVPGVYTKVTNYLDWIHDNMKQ

Row | Compound | Activity (CT26 [2]) | Ki [4] [µM] | Ki (Prothrombin [5]) [µM] | Ki [6] [µM] | Ki (Coagulation factor XI) [µM] | Ki [7] [µM] | inhibition [8] [%] | Ki [9] [µM] | Kd [10] [µM] | Ki (Prothrombin [11]) [µM] | Ki (Plasminogen [12]) [µM] | Ki (Plasminogen [13]) [µM] | Ki (Plasma kallikrein [14]) [µM] | Kd [15] [µM] | Ki [17] [µM] | Ki [19] [µM] | Ki [20] [µM] | Ki [21] [µM] | Ki [22] [µM] | Ki (Plasma kallikrein [23]) [µM] | further results
1 | CC[C@H](C)[C@@H]1NC(=O)[C@H](Cc2ccc(O)cc2)NC(=O)[C@H](C)NC(=O)[C@H](CO)NC(=O)[C@H](Cc2ccc(O)cc2)NC(=O)[C@H](C)NC(=O)[C@@H]2CCCN2C(=O)[C@@H](N)CSSC[C@@H](C(=O)O)NC(=O)CNC1=O (H-CPAYSAYIGC-OH; disulfide 1-10) | Non-Toxic |  |  |  |  |  |  |  |  |  |  |  |  |  |  |  |  |  |  |  | inhibition [1]: inactive; Activity (MCF7): inactive; inhibition [3]: inactive
2 | CC[C@H](C)[C@@H]1NC(=O)[C@H](Cc2ccc(O)cc2)NC(=O)[C@H](CCCNC(=N)N)NC(=O)[C@H](CO)NC(=O)[C@H](Cc2ccc(O)cc2)NC(=O)[C@H](C)NC(=O)[C@@H]2CCCN2C(=O)[C@@H](NC(C)=O)CSSC[C@@H](C(N)=O)NC(=O)CNC1=O (Ac-CPAYSRYIGC-NH2; disulfide 1-10) | Non-Toxic | > 25 | > 25 | 1.6 | > 25 | 0.02 | 30 | > 25 | 0.0147 | > 25 | > 25 | > 25 | > 25 | 0.0421 | 0.903 | 0.246 | > 25 | > 25 | 0.02 | > 25 | inhibition [16]: 70 to 80%; K [18]: 0.0064 s⁻¹
3 | CC(=O)N[C@H]1CSSC[C@@H](C(N)=O)NC(=O)[C@H](CC(=O)O)NC(=O)[C@H](CC(C)C)NC(=O)[C@H](Cc2ccc(O)cc2)NC(=O)[C@H](CCCNC(=N)N)NC(=O)[C@H](CO)NC(=O)[C@H](Cc2ccc(O)cc2)NC(=O)[C@H](C)NC(=O)[C@@H]2CCCN2C1=O (Ac-CPAYSRYLDC-NH2; disulfide 1-10) | Non-Toxic | > 25 | > 25 | 8.3 | > 25 | 0.55 | 30 | > 25 | 0.398 | > 25 | > 25 | > 25 | > 25 | 0.354 | 15 | 1.77 | > 25 | > 25 | 0.55 | > 25 | inhibition in vivo at 12.3 mg/kg (CT26 [24]): 36.4%; Activity (CT26 [25]): inactive; Activity (CT26 [26]): inactive; Activity [27]: Non-Toxic; Activity (CT26 [28]): Active; Activity (CT26 [29]): inactive; Activity (CT26 [30]): inactive; inhibition [31]: Dose-dependent effect
